The target in experiment [1] is T1, Med25 AcID fl-VP16(465–490) (Homo sapiens, UniProt Q71SY5).
T1 sequence (Q71SY5 389-543 limits assumed): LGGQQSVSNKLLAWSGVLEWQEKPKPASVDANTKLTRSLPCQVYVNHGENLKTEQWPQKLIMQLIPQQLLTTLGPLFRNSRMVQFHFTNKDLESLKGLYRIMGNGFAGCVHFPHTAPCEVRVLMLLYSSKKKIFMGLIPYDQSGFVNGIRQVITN
The format is binding.

Another experiment deals with IBiD ACTR (Homo sapiens, UniProt Q92793). The format is binding.
A further experiment has as its target T2, Med25 AcID ETV5 (Homo sapiens, UniProt Q71SY5).
T2 sequence (Q71SY5 389-543 limits assumed): T1 sequence (Q71SY5 389-543 limits assumed)
Description: Fluorescence polarization inhibition of Med25 AcID ETV5 interaction. The settings on record: H1 binding surface. (In fluorescence polarisation assays a small probe gives low polarisation when free and higher when bound to something large.)

Another experiment deals with MDA-MB-231 cells. Description: Isobologram synergy with lapatinib, cell viability assay. The settings on record: fixed dose ratios, 2 days, MTT. It counts as cell-based.
Another experiment concerns the target T3, full-length Med25 (Homo sapiens, UniProt Q71SY5).
T3 sequence (Q71SY5 1-747): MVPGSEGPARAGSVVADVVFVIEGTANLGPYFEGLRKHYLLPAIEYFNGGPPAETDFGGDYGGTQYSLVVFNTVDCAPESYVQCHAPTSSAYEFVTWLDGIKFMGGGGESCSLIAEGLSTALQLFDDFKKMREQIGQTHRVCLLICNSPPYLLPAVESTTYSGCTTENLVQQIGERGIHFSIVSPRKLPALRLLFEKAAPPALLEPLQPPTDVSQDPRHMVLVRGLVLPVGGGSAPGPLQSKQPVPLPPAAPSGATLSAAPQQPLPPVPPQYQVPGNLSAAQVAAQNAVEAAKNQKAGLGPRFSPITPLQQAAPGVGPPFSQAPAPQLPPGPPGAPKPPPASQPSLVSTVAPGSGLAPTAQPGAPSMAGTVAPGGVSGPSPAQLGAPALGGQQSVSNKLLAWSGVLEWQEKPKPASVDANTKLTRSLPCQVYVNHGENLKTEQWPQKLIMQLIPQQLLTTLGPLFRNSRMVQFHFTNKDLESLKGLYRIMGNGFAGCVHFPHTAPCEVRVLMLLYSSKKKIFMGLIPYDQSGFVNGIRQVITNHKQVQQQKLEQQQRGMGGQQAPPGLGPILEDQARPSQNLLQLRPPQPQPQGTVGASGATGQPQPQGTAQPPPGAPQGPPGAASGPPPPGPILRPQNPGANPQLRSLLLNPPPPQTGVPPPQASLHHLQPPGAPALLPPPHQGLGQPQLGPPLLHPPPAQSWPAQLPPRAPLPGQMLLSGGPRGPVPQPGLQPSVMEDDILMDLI
Description: Cellular thermal shift assay in HeLa cell nuclear extracts. The format is cell-based. The settings on record: 25 μM NA. The essentials:
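HeLa cell nuclear extracts were dosed with 25 μM test compound or an equivalent amount of DMSO vehicle. Samples were then heated across a range of temperatures to assess thermal stabilization of Med25.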

In experiment [2] the target is T4, Med25 ETV5 complex (Homo sapiens, UniProt Q71SY5).
T4 sequence (Q71SY5 1-747): T3 sequence (Q71SY5 1-747)
Description: Co-immunoprecipitation of ETV5 with Med25 in HeLa cells. The format is cell-based. The settings on record: 25 μM NA.

The target in experiment [3] is T5, Med25 AcID (Homo sapiens, UniProt Q71SY5, K519R).
T5 sequence (Q71SY5 394-543 K519R): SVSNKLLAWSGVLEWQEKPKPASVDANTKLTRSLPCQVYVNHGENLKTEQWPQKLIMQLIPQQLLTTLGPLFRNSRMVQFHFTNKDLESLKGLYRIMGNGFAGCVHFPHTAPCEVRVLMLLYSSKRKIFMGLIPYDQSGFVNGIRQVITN
Description: Mass spectrometry. The format is binding. The settings on record: Med25 K519R mutant.

For experiment [4], the target named is T6, Med25 AcID (Homo sapiens, UniProt Q71SY5, K520R).
T6 sequence (Q71SY5 394-543 K520R): T5 sequence (Q71SY5 394-543 K519R) with R126K, K127R
Description: Mass spectrometry. It counts as binding. The note with it: Med25 K520R mutant.

The target in experiment [5] is T7, Med25 AcID (Homo sapiens, UniProt Q71SY5).
T7 sequence (Q71SY5 389-543 limits assumed): T1 sequence (Q71SY5 389-543 limits assumed)
In words: Mass spectrometry. It counts as binding. The settings on record: mass spectrometry.

For another experiment, the target named is T8, Med25 ATF6α (Homo sapiens, UniProt Q71SY5).
T8 sequence (Q71SY5 389-543 limits assumed): T1 sequence (Q71SY5 389-543 limits assumed)
Description: Fluorescence polarization inhibition of Med25 ATF6α interaction. The settings on record: H2 binding surface.

Experiment [6] addresses T4, Med25 ETV5 complex. In words: Co-immunoprecipitation of ETV5 with Med25 in VARI068 cells. It counts as cell-based. The method in brief: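 Cells were treated with test compound. ETV5 was co-immunoprecipitated with Med25 and detected by Western blot.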
The subject of a further experiment is MMP2 transcript. Description: qPCR analysis of MMP2 transcript levels in VARI068 cells. It counts as cell-based. The note with it: normalized to RPL19. The method in brief:
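Test compound- or vehicle-treated cells were assayed by qPCR for MMP2 transcript, normalized to reference gene RPL19. Runs were technical triplicates in biological duplicate and averaged.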

The structures appear in SMILES notation. Numbering of substitutions follows the chain as printed.

Consider `COc1cc(C(=O)O)c2c(c1C)OC(=O)c1c(C)cc(O)c(C=O)c1O2` [PA, psoromic acid], for which, in experiment [1], the IC50 (in general, the concentration that gives 50% inhibition) was determined as 3.9 ± 0.3 µM.

`Cc1cc(O)c(C=O)c2c1C(=O)Oc1c(C)c(O)c3c(c1O2)C(O)OC3=O` (centres unmarked) [NA, norstictic acid] yielded an IC50 on IBiD ACTR of over 250 µM. For the same molecule, on Med25 AcID ETV5, the “inhibition of Med25 PPI with ETV5” value is listed as “inhibits”. Moreover, in the experiment with MDA-MB-231 cells, the synergy with lapatinib entry was “strong synergy was observed”. In addition, the “thermal stabilization of endogenous Med25” value on full-length Med25 was “stabilizes endogenous Med25 protein”. Besides, the “formation of Med25 ETV5 complex” value at Med25 ETV5 complex [2] is “blocks the formation of the Med25 ETV5 complex”; on Med25 ETV5 complex [6], “blocks the Med25 ETV5 complex”. Also, the “reduction in mass abundance of the +1 covalent adduct” value at Med25 AcID [3] came out at 53%. Further, on Med25 AcID [4], the “reduction in mass abundance of the NA covalent adduct” value came to 22%. At Med25 AcID [5], the “covalent adduct formation with Med25 AcID” value (“covalent adduct formation” below) is “concentration-dependent covalent adduct(s)”. Also, the “inhibition of Med25 PPI with ATF6α” value at Med25 ATF6α is recorded as “inhibits”. Moreover, the “MMP2 transcript levels relative to vehicle” value with MMP2 transcript is recorded as “substantial downregulation of MMP2”. In addition, the “time at which significant inhibition was observed” value in experiment [1] (time-course experiment) was found to be 5 min.

`O=Cc1ccccc1O` [salicylaldehyde]: the “covalent adduct formation” value on Med25 AcID [5] was “efficiently labels Med25 AcID”. In experiment [1], the “impact on binding of activators to Med25 AcID” value is “does not impact binding of activators”.

`COc1cc(C)c2c(c1C=O)Oc1c(c(C)c(O)c3c1C(O)OC3=O)OC2=O` (centres unmarked) [Stictic acid]: the IC50 in [1] is over 250 µM.

For the molecule `COc1cc(C)c(C(=O)Oc2cc(C)c(C(=O)O)c(O)c2C)c(O)c1C=O` [baeomycesic acid], at Med25 AcID [5], the “covalent adduct formation” value is on record as “covalent adducts with Med25 were observed”.

These data come from paper PMC8717358 (Journal of the American Chemical Society, 2021).
